This is a sample that favours compounds with a hit; in the whole collection about 3% have one here.
Hsp70 activator = switches on Hsp70 transcription | HeLa Hsp70 promoter luciferase reporter, luminescence; scaled: vehicle 0, proteasome-inhibitor control 100% | activation, % at 10 µM | 200,000 tested, 0.04% active | AID 1203;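 active = activation above the mean across all tested compounds plus 3 SD, cutoff set per campaign, cut at about 5.5% in these data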;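 note: 100% = MG132 at 30 µM as the positive control and 0% = DMSO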
NPY1 pot ag = potentiators or agonists of human neuropeptide Y receptor Y1; P25929; NPY-Y1 expressing cells, potentiator/agonist activation; activation, % at 3.6 µM; 220,000 tested, 0.37% active; AID 1304; in the data active = activation above about 33%, passing the limit was not always enough;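 note: cells stimulated with NPY at EC10 then isoproterenol at EC100; 0% = low agonist plus stimulus and 100% = saturating agonist plus stimulus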
Target sequence (P25929 whole entry, looked up): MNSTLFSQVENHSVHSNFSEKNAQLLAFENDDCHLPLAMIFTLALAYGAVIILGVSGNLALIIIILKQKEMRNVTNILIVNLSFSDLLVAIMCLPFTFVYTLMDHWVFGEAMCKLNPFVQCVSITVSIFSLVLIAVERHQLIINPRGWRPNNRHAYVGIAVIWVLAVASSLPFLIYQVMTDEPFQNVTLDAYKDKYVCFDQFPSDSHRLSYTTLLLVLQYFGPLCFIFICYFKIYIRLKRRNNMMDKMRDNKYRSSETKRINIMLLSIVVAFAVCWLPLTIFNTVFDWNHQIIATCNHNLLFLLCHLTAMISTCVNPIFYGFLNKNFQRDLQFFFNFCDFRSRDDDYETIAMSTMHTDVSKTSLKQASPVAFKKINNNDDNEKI
NPY-Y2 PAM-ag = potentiates or activates human NPY-Y2 receptor; 220,000 tested, 0.45% active; cells expressing NPY-Y2, potentiator/agonist read-out; activation, % at 3.6 µM; P49146; AID 1359; in the data active = activation above about 27%;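 note: cells stimulated with NPY near EC25 plus isoproterenol at EC100; 0% = vehicle plus submaximal agonist and 100% = vehicle plus saturating agonist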
Wee1 degr inh = blocks degradation of human Wee1 kinase; P30291; HeLa Luc-Wee1K328M stability, luciferase luminescence; 100% = proteasome inhibitor MG132 effect; reporter increase, % at 5 µM; 220,000 tested, 1.2% active;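 active = activation above the mean of all tested compounds plus 3 SD, set per screening run, cut at about 8.8% in these data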;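 note: cells exposed to compound for 20 h before luminescence read; 0% = DMSO alone and 100% = MG132 at 30 µM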
NPY-Y1 antag = antagonists of human neuropeptide Y receptor Y1; P25929; HEK293-CNG Y1 cells, membrane potential fluorescence; NPY at EC95, then isoproterenol; inhibition, % at 3.6 µM; 200,000 tested, 1% active;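 active = inhibition above the campaign mean inhibition of all tested compounds plus 3 SD, cut at about 20% in these data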;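 note: 0% = DMSO wells given NPY plus isoproterenol and 100% = isoproterenol alone without NPY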
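Material: HEK293 cells co-expressing NPY Y1 receptor and cyclic-nucleotide gated channel. Timing: compound incubation 1 h at room temperature, readout 45 min post-stimulation. Signal: fluorescence, membrane potential probe.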
NPY Y2 blocker = NPY-Y2 (human) receptor antagonism | P49146 | NPY-Y2 expressing cells, antagonist mode | inhibition, % at 2.7 µM | 140,000 tested, 0.99% active | AID 793; in the data active = inhibition above about 17%;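 note: 0% = vehicle with agonist challenge and 100% = reference antagonist with challenge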
* = called active by the depositor; nt = no result shown.

SMILES	Hsp70 activator	NPY1 pot ag	NPY-Y2 PAM-ag	Wee1 degr inh	NPY-Y1 antag	NPY Y2 blocker
O=C1c2ccccc2C(=O)N1CCCOCc1c[nH]c(=O)[nH]c1=O	-0.4	10.5	3.3	3.6	5.2	5.5
O=C(COC(=O)c1ccc(F)cc1F)NC1CC1	-0.2	8.3	4.3	-3.4	3.8	nt
COc1ccc(C)cc1N1C(=N)/C(=C2/Nc3ccccc3S2)C(c2ccccc2)C1=O (stereo not given)	-0.1	-9.6	-12.6	0.5	0.6	1.8
CCCCCCNC(=O)c1cc(-c2ccco2)nc2ccccc12	0.0	-149.4	-122.8	0.0	57.1*	66.0*
CCCC(C(=O)NC(C)(C)C)N(CC1CCCO1)C(=O)c1snc(C(N)=O)c1N (stereo not given)	-0.2	14.8	-11.3	9.4*	1.8	nt
O=C(NC1CCCCCCC1)C1CCCN(S(=O)(=O)c2cnc[nH]2)C1 (stereo not given)	0.0	4.7	41.8*	0.9	1.5	0.3
Clc1cccc(-c2nnc(SC/C=C/c3ccccc3)n2Cc2ccco2)c1	-0.2	-20.4	-7.0	0.3	26.3*	36.5*
CCCCN(CC(=O)Nc1c(C)cccc1CC)C(=O)SCC	-0.3	-16.5	-12.9	3.0	21.5*	30.7*
O=C(COc1ccc(Oc2ccccc2)cc1)NCc1cn2ccccc2n1	-0.3	-11.6	-8.5	10.5*	11.3	nt
COc1ccc(-c2nnc(SC(C)C(=O)NCc3ccc4c(c3)OCO4)n2Cc2ccco2)cc1 (stereo not given)	-0.5	-2.8	-14.5	0.2	37.5*	51.0*
CCOC(=O)C1CCN(c2ncnc3c2oc2ccc(Cl)cc23)CC1	-0.1	-60.9	-20.1	-0.9	17.9	19.2*
O=C(Cn1ncc(Cl)c(Cl)c1=O)NCC1CCCCC1	0.2	5.6	7.9	-0.3	-3.6	0.9
O=c1[nH]c2cc(Cl)c([N+](=O)[O-])nc2[nH]1	-0.4	-61.2	-14.7	4.1	22.1*	17.8*
CC(C)CN1CCN(Cc2cc(F)ccc2-n2cccn2)CC1CCO (stereo not given)	-0.3	-11.0	-2.8	-2.1	21.6*	nt
Cc1ccc(N2C(=O)C3C4C=CC(CNC(=S)Nc5cccc(Cl)c5)(O4)C3C2=O)cc1 (stereo not given)	-0.3	-19.1	-12.0	-1.6	-4.0	-1.7
Cc1ccc(-c2nnc(SCc3ccc(C#N)cc3)n2Cc2ccco2)cc1	-0.3	0.2	-12.2	-2.0	21.3*	20.3*
COc1ccc2[nH]c3c4c(ccc3c2c1)C(=O)C=CC4=O	nt	33.3	-18.6	13.6*	nt	nt
O=C(Nc1ccc2c(c1)OCCO2)c1ccc(Br)o1	0.0	-12.9	15.0	9.4*	-4.3	2.4
CC(=O)C1=C(O)C(=O)N(c2nccs2)C1c1ccc(Br)cc1 (stereo not given)	0.1	-5.9	1.4	9.1*	-1.8	2.2
COc1ccc(-c2csc(Nc3ccccc3)[n+]2CC(O)c2ccc([N+](=O)[O-])cc2)cc1 (stereo not given)	nt	12.0	17.7	9.3*	nt	nt
O=c1oc2ccccc2cc1N1CCOCC1	-0.1	0.3	1.6	9.3*	2.4	2.4
COC(=O)CSc1nc2ccc(NC(C)=O)cc2s1	-0.3	67.8*	61.7*	1.8	-7.7	2.5
CN1CCN(c2ccc([N+](=O)[O-])cc2C(=O)c2ccc(Br)cc2)CC1	0.1	21.5	4.7	-0.8	10.6	8.6
CCN(CC)c1nc2c(c(=O)n(C)c(=O)n2C)n1CC(=O)c1ccccc1	nt	0.2	-2.7	-1.6	nt	nt
S=c1[nH]cc(-c2ccccc2)n1-c1cccc(Cl)c1	-0.5	39.2*	32.4*	0.8	-5.7	-2.5
SMILES	Hsp70 activator	NPY1 pot ag	NPY-Y2 PAM-ag	Wee1 degr inh	NPY-Y1 antag	NPY Y2 blocker
COc1cc(C=O)ccc1Oc1nc(Nc2ccc(F)cc2F)nc(N2CCOCC2)n1	0.1	-29.7	-24.6	0.3	5.2	nt
O=C(NCCOc1ccccc1)c1ccccc1NC(=O)C1CCCO1 (stereo not given)	-0.2	-0.8	-22.8	9.9*	5.9	nt
COc1ccc(-n2nnnc2-c2cnc(N3CCCC3)nc2C(F)(F)F)cc1	-0.1	6.2	20.1	-2.0	1.7	-0.3
CCCN(CCC)C(=O)C1CCCN1S(=O)(=O)c1cccc2nsnc12 (stereo not given)	nt	-7.7	-6.5	-0.4	nt	nt
Oc1ccc(/C=N/Nc2nc(-c3ccc(Cl)cc3)cc(C(F)(F)F)n2)cc1	-0.5	-7.3	7.2	10.5*	-4.8	-1.3
CCNc1nc(N)c(C(=O)c2ccc(Cl)s2)s1	0.5	50.9	20.5	10.3*	-0.3	2.6
CCN1CCCC1CNC(=O)c1ccc(N2CCOCC2)c(NS(=O)(=O)c2ccc(OC)cc2)c1 (stereo not given)	-0.4	2.0	-5.0	3.0	-0.9	nt
COc1ccccc1N(CC(=O)NCc1ccccc1)C(=O)CCC(=O)Nc1ccccn1	0.0	-0.1	7.5	-1.6	-1.4	3.4
